Screening results from PubChem BioAssay.
TRPC6 act – activators of mouse TRPC6 channel | HEK293-TRPC6 membrane potential dye fluorescence; stronger effect = higher value | B-score at 10 µM | Q61143 | hit rate 0.13% among 310,000 | AID 2550;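 active = B-score of the integrated fluorescence ratio above library mean plus 3 SD, and starting fluorescence ratio within library mean plus 5 SD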;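 note: higher score means more depolarization so channel activation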
TRPC4 block – inhibitors of mouse TRPC4 channel | Q9QUQ5 | B-score at 10 µM | HEK293 TRPC4beta/mu-opioid, DAMGO-evoked Fluo4 calcium flux; stronger effect = lower value | hit rate 0.39% among 300,000;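 active = B-score over 3 SD under the library average, no early fluorescence shift, positive overall ratio signal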
Target sequence (Q9QUQ5 whole entry, looked up): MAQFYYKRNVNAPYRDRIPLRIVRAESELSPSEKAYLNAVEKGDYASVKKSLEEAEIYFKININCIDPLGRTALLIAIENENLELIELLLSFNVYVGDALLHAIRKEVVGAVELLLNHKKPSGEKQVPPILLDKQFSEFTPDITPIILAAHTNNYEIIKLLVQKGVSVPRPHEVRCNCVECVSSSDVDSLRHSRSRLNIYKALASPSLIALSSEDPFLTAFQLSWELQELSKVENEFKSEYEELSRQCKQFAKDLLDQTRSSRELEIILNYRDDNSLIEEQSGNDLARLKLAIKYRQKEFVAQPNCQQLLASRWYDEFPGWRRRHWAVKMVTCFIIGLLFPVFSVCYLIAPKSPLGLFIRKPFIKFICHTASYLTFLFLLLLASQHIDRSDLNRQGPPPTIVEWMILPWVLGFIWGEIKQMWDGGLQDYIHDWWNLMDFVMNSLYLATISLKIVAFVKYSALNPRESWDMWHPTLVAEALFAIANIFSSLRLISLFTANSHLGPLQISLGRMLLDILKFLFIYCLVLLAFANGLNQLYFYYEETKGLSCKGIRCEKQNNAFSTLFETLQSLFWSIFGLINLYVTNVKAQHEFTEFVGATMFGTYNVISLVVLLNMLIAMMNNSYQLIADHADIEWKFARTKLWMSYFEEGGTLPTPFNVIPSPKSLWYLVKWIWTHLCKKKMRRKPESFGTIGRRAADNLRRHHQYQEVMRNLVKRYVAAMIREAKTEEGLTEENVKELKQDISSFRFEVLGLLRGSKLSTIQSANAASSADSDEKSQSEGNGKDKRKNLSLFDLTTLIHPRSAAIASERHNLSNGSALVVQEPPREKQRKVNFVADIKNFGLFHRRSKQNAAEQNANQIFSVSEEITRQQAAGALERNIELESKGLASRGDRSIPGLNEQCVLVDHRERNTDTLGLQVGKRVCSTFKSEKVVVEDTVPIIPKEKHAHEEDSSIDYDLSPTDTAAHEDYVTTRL
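Signal: kinetic Fluo4 fluorescence imaging of calcium influx. Material: stable TRPC4beta/mu-opioid receptor HEK293 cells. Probe or stimulus: DAMGO in two steps, submaximal then maximal.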
TRPC4 potent – TRPC4 (mouse) allosteric potentiation; Q9QUQ5; HEK293 TRPC4beta/mu-opioid, DAMGO EC20, Fluo-4 Ca2+ flux; stronger effect = higher value; B-score at 10 µM; hit rate 0.42% among 310,000;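 active = B-score of calcium response area above 5 SD of library B-scores, with initial fluorescence ratio within 5 SD of library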;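 note: B-score of integrated fluorescence ratio over time as area under calcium response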
TRPC6 inhibitor – mouse TRPC6 channel inhibition; Q61143; HEK293-TRPC6, membrane potential dye, ACh-evoked depolarization; stronger effect = lower value; B-score at 10 µM; hit rate 1.1% among 310,000;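 active = B-score under library mean minus 3 SD, initial fluorescence not abnormally high, positive integrated signal ratio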;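 note: B-score derived from integrated fluorescence ratio over the kinetic read; more negative B-score means stronger inhibition of depolarization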
Kir21 inh – inhibitors of mouse Kir2.1 inward-rectifier potassium channel; P35561; HEK293-Kir2.1, FluxOR thallium flux fluorescence; stronger effect = lower value; B-score at 10 µM; hit rate 0.85% among 310,000;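 active = fluorescence ratio B-score at or below minus 3 SD of library scores, with starting-brightness B-score within 2 SD, cut at about -4.2 in these data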;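 note: channel flux triggered by added potassium and thallium sulfate stimulus; B-score of peak minus minimum fluorescence over baseline after thallium stimulus; more negative B-score means stronger Kir2.1 block with less thallium influx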
TRPC4 agonist – activators of mouse TRPC4 channel; Q9QUQ5; HEK293 TRPC4beta/mu-opioid, Fluo4 calcium fluorescence; stronger effect = higher value; B-score at 10 µM; hit rate 0.49% among 310,000;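 active = B-score above 5 SD of library B-scores, and initial fluorescence ratio not above library mean plus 5 SD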;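 note: positive B-score marks a calcium rise read as TRPC4 activation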
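System – HEK293 cells stably co-expressing mouse TRPC4beta and mu-opioid receptor · Signal – Fluo4 calcium-sensitive dye fluorescence, kinetic, 1 Hz baseline · Benchmarks – buffer (low) and maximal DAMGO (high) · Read-out – B score of integrated fluorescence ratio per well · Incubation – dye loading 45 min room temperature, 110 s kinetic read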
TRPC4 spec 2 – second selectivity test of TRPC6 inhibitors: effect on mouse TRPC4; inhibition, % at 10 µM; hit rate 42% among 920; shares compounds with TRPC6 inhibitor; HEK293 TRPC4/MOR, membrane potential dye fluorescence; channel activated by saturating DAMGO dose;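 active = compounds whose fluorescence signal differed from control wells by over 3 SD, either direction, in both duplicate plates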
TRPC4 spec – mouse TRPC4 off-target activity of TRPC6 inhibitors | activity change, negative = inhibition, % at 10 µM | shares compounds with TRPC6 inhibitor | hit rate 61% among 920 | HEK293 TRPC4/mu-opioid, membrane potential fluorescence;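 active = rise or fall in signal beyond 3 SD of buffer-only wells in both replicate plates, either sign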;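 note: integrated kinetic ratio of fluorescence range over baseline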
HEK293 MPD ctr 2-1 – parental HEK293 nonspecific activity of TRPC6 inhibitors, second screen | shares compounds with TRPC6 inhibitor | parental HEK293 membrane potential dye fluorescence; maximal acetylcholine challenge after compound addition | signal change vs control, % at 10 µM | hit rate 31% among 920 | AID 2779;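 active = membrane potential signal moving either way by over 3 SD of the maximum-effect control, in both duplicate plates, meaning non-specific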
HEK293 MPD ctr-1 – checks TRPC6 inhibitor effects in parental HEK293 cells | shares compounds with TRPC6 inhibitor | parental HEK293 membrane potential dye fluorescence | membrane potential signal change, % at 10 µM | hit rate 60% among 920 | AID 2780;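 active = membrane potential signal shifting up or down by more than 3 SD of buffer-only wells, on both duplicate plates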
HEK293 MPD ctr-2 – checks TRPC6 modulator effects in parental HEK293 cells. shares compounds with TRPC6 inhibitor. hit rate 51% among 2,400. AID 488924. membrane potential signal change, % at 10 µM. membrane potential dye fluorescence;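 active = membrane potential signal moves up or down beyond 5 SD from buffer-only wells, on both duplicate plates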
HEK293 MPD ctr 2-2 – parental HEK293 nonspecific activity of TRPC6 modulators, second screen; hit rate 14% among 2,400; inhibition, % at 10 µM; shares compounds with TRPC6 inhibitor; AID 488926; membrane potential dye fluorescence; after compound, maximal acetylcholine stimulation;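 active = membrane potential signal drops by more than 5 SD from the mean control signal, in both duplicate plates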;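 note: plate controls were acetylcholine ECmax control wells for no effect and buffer only wells for full effect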
TRPC4 ctr mod – tests whether TRPC6 modulators also affect mouse TRPC4. hit rate 69% among 2,400. shares compounds with TRPC6 inhibitor. percent change from control (negative = decrease, positive = increase), % at 10 µM. HEK293 TRPC4/mu-opioid, membrane potential fluorescence;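 active = membrane potential signal moved up or down beyond 5 SD of buffer control wells, in both duplicate plates, actives on both sides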;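 note: plate controls were assay buffer wells for no effect and DAMGO maximal-effect wells for full effect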
TRPC4/MOR inh 2 – second check of whether TRPC6 modulators also affect mouse TRPC4; shares compounds with TRPC6 inhibitor; HEK293 TRPC4/mu-opioid, membrane potential dye fluorescence; stimulated with maximal-effect DAMGO; inhibition, % at 10 µM; hit rate 55% among 2,400;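 active = drop in membrane potential signal beyond 5 SD of the control wells in both duplicate plates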;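 note: TRPC4 counter screen for TRPC6 hits run under conditions tuned for TRPC6 not TRPC4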
TRPC6 inh conf – mouse TRPC6 inhibitor confirmation | inhibition, % at 10 µM | HEK293-TRPC6, membrane potential dye, ACh-evoked depolarization | hit rate 43% among 3,300 | shares compounds with TRPC6 inhibitor;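 active = fluorescence ratio falls more than 5 SD below the full-stimulation control mean, in both duplicate runs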;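 note: integrated fluorescence ratio of peak minus minimum over baseline after agonist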
TRPC6 act confirm – mouse TRPC6 activator confirmation. shares compounds with TRPC6 inhibitor. HEK293-TRPC6 membrane potential dye fluorescence, FDSS. hit rate 11% among 2,800. activation, % at 10 µM;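 active = ratio signal rise beyond 5 SD above unstimulated control wells' mean, seen in both duplicate runs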;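 note: plate controls were buffer EC0 wells for no effect and acetylcholine ECmax response for full effect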
Active calls of the source: *; i = inactive; x = no result given. Most compounds without a hit are left out; they make up all but 2.9% or so of the library.

SMILES	TRPC6 act	TRPC4 block	TRPC4 potent	TRPC6 inhibitor	Kir21 inh	TRPC4 agonist	HEK293 MPD ctr-2	HEK293 MPD ctr 2-2	TRPC4 ctr mod	TRPC4/MOR inh 2	TRPC6 inh conf	TRPC6 act confirm	others
O=C(N/N=C/c1ccc([N+](=O)[O-])s1)c1ccccc1	i	i	i	-6*	0.05	i	i	i	i	i	i	i
Cc1nc2ccccn2c1CN(C)C(=O)C1CCC(=O)N(CCc2cccc(F)c2)C1 (stereo not drawn)	i	i	i	i	-0.22	i	x	x	x	x	x	x
O=C(O)C1CC=CCC1C(=O)NCc1cn2ccccc2n1 (stereo not drawn)	i	i	i	i	0.41	i	x	x	x	x	x	x
Cc1nn(CC(=O)O)c(C)c1Cl	i	i	i	-11*	-1.5	i	i	i	i	i	i	i
Nc1c2c(nc3ccccc13)CCC2	i	-5*	i	-7*	-0.86	i	-279%*	i	-42%*	70%*	i	i
CS(=O)(=O)N(Cc1cccc(CN(C(C(=O)O)c2ccccc2)S(C)(=O)=O)c1)C(C(=O)O)c1ccccc1 (stereo not drawn)	i	i	i	-8.7*	0.97	i	x	x	x	x	i	i	TRPC4 spec 2=i;TRPC4 spec=i;HEK293 MPD ctr 2-1=i;HEK293 MPD ctr-1=i
CN(Cc1ccccc1F)Cc1cc(=O)oc2cc(O)c(Cl)cc12	i	i	i	i	-0.08	i	x	x	x	x	x	x
CCOC(=O)c1cn(Cc2ccccc2)c2cc(C)nn2c1=O	i	i	i	i	0.74	i	x	x	x	x	x	x
COC(=O)Cc1c[nH]c2cccc(OCC(O)CN(Cc3ccccc3)C(C)C)c12 (stereo not drawn)	i	i	i	-7.2*	-1.2	i	x	x	x	x	i	i	TRPC4 spec 2=72%*;TRPC4 spec=0.3%*;HEK293 MPD ctr 2-1=i;HEK293 MPD ctr-1=i
COc1ccc2oc(=O)c(C(=O)C[n+]3cccc(C)c3)cc2c1	i	i	i	-8.4*	1.3	i	x	x	x	x	i	i	TRPC4 spec 2=i;TRPC4 spec=-12%*;HEK293 MPD ctr 2-1=i;HEK293 MPD ctr-1=-137%*
O=C(NC(Cc1c[nH]c2ccccc12)C(=O)NCc1ccc(F)cc1)OCc1ccccc1 (stereo not drawn)	i	i	i	i	1.3	i	x	x	x	x	x	x
COc1ccc(C)cc1NS(=O)(=O)c1ccc2c(c1)n(C)c(=O)n2C	i	i	i	i	-1.8	i	x	x	x	x	x	x
N#Cc1ccccc1S(=O)(=O)N1CCN(C(=O)CN2C(=O)NC3(CCCC3)C2=O)CC1	i	i	i	i	1.5	i	x	x	x	x	x	x
CCC1CCCCN1CCn1c(=S)[nH]c2cc(OC)c(OC)cc2c1=O (stereo not drawn)	i	i	i	-6.3*	1.5	i	i	i	10%*	28%*	i	i
C/C(=N\Nc1nc2ccccc2[nH]1)c1ccc2c(c1)OCO2	i	-8*	i	-10*	-0.07	i	x	x	x	x	58%*	i	TRPC4 spec 2=40%*;TRPC4 spec=-20%*;HEK293 MPD ctr 2-1=38%*;HEK293 MPD ctr-1=-346%*
COCCNc1nc2nonc2nc1N1C[C@H]2CC[C@H]1C2	i	i	i	i	-2.2	i	x	x	x	x	x	x
Cc1cccc2sc(N(CCN(C)C)C(=O)c3ccc4ccccc4c3)nc12	i	i	i	i	1.7	i	x	x	x	x	x	x
CCOCCCNCC(O)c1ccccc1 (stereo not drawn)	i	i	i	i	-0.79	i	x	x	x	x	x	x
CCn1cc(C(=O)OCc2ccc(F)cc2)c(=O)c2ccc(C)nc21	i	i	i	-10*	0.64	i	-340%*	84%*	-52%*	65%*	64%*	i
Cc1cc(N2CCOCC2)nc2ccc(NC(=O)CCC(=O)N3CCCC(C)C3)cc12 (stereo not drawn)	i	i	i	-6*	0.97	i	-68%*	i	-18%*	36%*	i	i
CCC(C)NC(=O)CSc1nnc(-c2ccc(Cl)cc2)n1N (stereo not drawn)	i	i	i	i	-1.8	i	x	x	x	x	x	x
COc1cccc(NC(=O)CSc2nc3c(sc4ccccc43)c(=O)n2CCN(C)C)c1	i	i	i	i	-0.65	i	x	x	x	x	x	x
CCCN1CCC(=NNc2ccc(S(=O)(=O)N(CC)CC)cc2[N+](=O)[O-])CC1	i	i	i	-5.9*	0	i	i	i	-11%*	51%*	46%*	i
COC(=O)c1ccc(N2CCN(C)CC2)c(NC(=O)c2sc3ccccc3c2Cl)c1	i	i	i	-6.7*	-0.57	71*	-196%*	i	-46%*	74%*	i	i
c1cc2c3c(cccc3c1)C(N1CCCCCC1)=N2	i	i	i	-12*	-0.06	i	-208%*	i	-46%*	68%*	i	i
CCOc1ccc(Nc2nc(NCC3CCCO3)c3ccccc3n2)cc1 (stereo not drawn)	i	-5*	i	-9.6*	-7.1*	i	x	x	x	x	i	i	TRPC4 spec 2=56%*;TRPC4 spec=-17%*;HEK293 MPD ctr 2-1=i;HEK293 MPD ctr-1=-150%*
